Assay results taken from ChEMBL document CHEMBL1158062, “Cyclopentenones, scaffolds for organic syntheses produced by the endophytic fungus mitosporic dothideomycete sp. LRUB20” (J Nat Prod, 2006).
≈ marks a conversion by molar mass, not a printed value. Calls of active or inactive are those of the source. No cut-off for these calls is given here.

Tests used:
Vero [1] = assay: Cytotoxicity against african green monkey Vero cells by SRB assay; format: cell-based; conditions: chlorocebus sabaeus
Procedure, shortened: (§1)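 Colorimetric cytotoxicity read-out following the Skehan method, run on Vero, KB, NCI-H187 and BC cell lines, with ellipticine included as the reference compound; result reported as IC50.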

KB [2] = assay: Cytotoxicity against human KB cells by SRB assay; format: functional, cell-based; procedure, shortened: as §1
NCI-H187 [3] = assay: Cytotoxicity against human NCI-H187 cells by SRB assay; format: functional, cell-based; procedure, shortened: as §1
BC [4] = assay: Cytotoxicity against BC cells by SRB assay; format: functional, cell-based; procedure, shortened: as §1
[5] = system: Mycobacterium tuberculosis; assay: Antimycobacterial activity against Mycobacterium tuberculosis H37Ra by microplate alamar blue assay; format: functional
Procedure, shortened: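 M. tuberculosis H37Ra grown in Middlebrook 7H9 broth and tested in a microplate Alamar Blue assay, with MIC as the read-out. Isoniazid and kanamycin sulfate were run as standard drugs.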

Vero [6] = assay: Cytotoxicity against african green monkey Vero cells at 50 ug/ml by SRB assay; format: cell-based; conditions: chlorocebus sabaeus
BC [7] = assay: Cytotoxicity against BC cells at 50 ug/ml by SRB assay; format: functional, cell-based
NCI-H187 [8] = assay: Cytotoxicity against human NCI-H187 cells at 50 ug/ml by SRB assay; format: functional, cell-based
KB [9] = assay: Cytotoxicity against human KB cells at 50 ug/ml by SRB assay; format: functional, cell-based

Row | Compound | IC50 (Vero [1]) | Activity (KB [2]) | Activity (NCI-H187 [3]) | Activity (BC [4]) | MIC [5] | Activity (Vero [6]) | Activity (BC [7]) | Activity (NCI-H187 [8]) | Activity (KB [9])
1 | C[C@@H]1CC/C(=N\Nc2ccc([N+](=O)[O-])cc2[N+](=O)[O-])[C@@H]1CO | 21.7 µg/mL (≈ 70.4 µM) | inactive | inactive | inactive | 200 µg/mL (≈ 649 µM) | – | – | – | –
2 | CC1=C(CO)/C(=N/Nc2ccc([N+](=O)[O-])cc2[N+](=O)[O-])CC1 | – | – | – | – | – | Not Active | inactive | inactive | inactive
3 | COC(=O)c1cc(O)cc(OC)c1Oc1cc(C)cc(O)c1C(=O)O [ASTERRIC ACID] | – | – | – | – | 200 µg/mL (≈ 574 µM) | Not Active | inactive | inactive | inactive
4 | CC1=C(CO)C(=O)CC1 | – | – | – | – | 200 µg/mL (≈ 1590 µM) | Not Active | inactive | inactive | inactive
